Assay outcomes (PubChem BioAssay)
Sampled rows, rich in hits. Any-hit rate of the full collection: about 2.6%.
SENP6 inh: SENP6 protease inhibition. Recombinant SENP6 catalytic domain, aminoluciferin luminescence. inhibition, % at 10 µM. 1.8% of 330,000 active;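 active = inhibition above about 50% at the single tested dose, limit read from the data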;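 note: plate controls were DMSO wells with enzyme for no effect and DMSO wells lacking enzyme for full effect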
SENP8 block-1: SENP8 protease inhibition; Q96LD8; purified SENP8, Z-RLRGG-aminoluciferin cleavage, luminescence; inhibition, % at 10 µM; 1.2% of 330,000 active; in the data active = inhibition above about 50%
SENP7 inh: blocks the human protease SENP7 | inhibition, % at 5 µM | 1.5% of 330,000 active | AID 434973 | recombinant SENP7, Z-RLRGG-aminoluciferin luminescence, 40 min | Q9BQF6;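 active = inhibition above about 50% at the single test dose, limit read from the data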;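 note: plate controls were DMSO with enzyme for no effect and no enzyme buffer wells for full effect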
Target sequence (Q9BQF6 706-1050 limits assumed): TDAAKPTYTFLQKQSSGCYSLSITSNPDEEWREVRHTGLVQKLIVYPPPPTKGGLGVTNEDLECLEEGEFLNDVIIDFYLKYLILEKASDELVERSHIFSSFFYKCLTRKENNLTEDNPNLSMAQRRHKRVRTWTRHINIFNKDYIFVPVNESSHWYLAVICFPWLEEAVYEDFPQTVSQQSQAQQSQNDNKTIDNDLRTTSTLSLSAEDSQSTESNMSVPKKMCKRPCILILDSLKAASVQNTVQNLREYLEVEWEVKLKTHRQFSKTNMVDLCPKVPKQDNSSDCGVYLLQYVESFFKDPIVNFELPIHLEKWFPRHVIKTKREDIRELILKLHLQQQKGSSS
Platelet DG rel: platelet dense granule release activity; 0.22% of 300,000 active; inhibition, %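 (compounds screened at 7.5 µM in platelet-rich plasma)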; AID 1663; human platelet-rich plasma, SFLLRN dense granule ATP release, luminescence;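 active = mean replicate score, as percent of positive control, at or above 50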
SENP8 block-2: SENP8 (human) protease inhibition. inhibition, % at 20 µM. recombinant SENP8, Nedd8 substrate fluorescence. 0.64% of 360,000 active. AID 602440. Q96LD8; in the data active = inhibition mostly above about 40%, no sharp cut-off; inactive = mostly below about 27%
SENP1 inh: blocks the human SENP1 SUMO protease catalytic domain | Q9P0U3 | recombinant SENP1 catalytic domain, CyPet-SUMO1-YPet FRET cleavage | inhibition, % at 10 µM | 0.21% of 360,000 active | AID 624204;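 active = inhibition at least 30% at 10 µM, raw YFP signal under a set limit, fluorescence ratio 0.5 to 1.5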;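 note: 0% = enzyme with DMSO and 100% = no enzyme wells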
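Test system: hSENP1 catalytic domain, recombinant; Amount: 20 pM final SENP1 enzyme; Medium: Tris pH 8 buffer plus EDTA, NaCl, BME, BSA, NP40, catalase; Schedule: 50 min enzyme reaction, room temperature, light-protected; Technique: FRET fluorescence in CFP and YFP emission channels; Controls: no-enzyme wells low, DMSO-plus-enzyme wells high control.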
SENP8 confirm: confirmation of human SENP8 protease inhibitors; shares compounds with SENP7 inh; Recombinant SENP8, Z-RLRGG-aminoluciferin luminescence, 60 min; inhibition, % at 12.5 µM; 40% of 6,200 active; AID 488912;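 active = mean inhibition across replicates above about 50%, limit read from the data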
SENP6 confirm: human SENP6 inhibition, confirmed; recombinant SENP6, Z-RLRGG-aminoluciferin luminescence; inhibition, % at 12.5 µM; AID 488915; 58% of 6,200 active; shares compounds with SENP7 inh
SENP7 conf: human SENP7 inhibition, confirmed; shares compounds with SENP7 inh; 69% of 6,200 active; recombinant SENP7, Z-RLRGG-aminoluciferin luminescence, 40 min; inhibition, % at 12.5 µM
Casp3 SENP sel: inhibits human caspase-3 in SENP selectivity test | shares compounds with SENP7 inh | purified caspase-3, Z-DEVD-aminoluciferin luminescence, 60 min | inhibition, % at 12.5 µM | 60% of 6,200 active;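 active = mean inhibition above about 50%, limit read from the data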;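 note: plate controls were enzyme with DMSO for no effect and wells without caspase-3 for full effect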
SENP luc ctr: counter-screen for SENP inhibitors: luminescence interference; Pre-incubated SENP8/Z-RLRGG-aminoluciferin, luciferase luminescence interference; 39% of 6,200 active; inhibition, % at 12.5 µM; AID 488919; shares compounds with SENP7 inh;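 active = mean inhibition above about 50% when retested at one dose, limit read from the data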;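 note: plate controls were DMSO wells with completed reaction for no effect and substrate without enzyme for full effect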
Active calls of the source: *; i = inactive; / = no result given.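 Rule for the calls, unless noted: active = mean inhibition above about 50% in the one-dose retest (limit read from the data); inactive = the rest.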

SMILES	SENP6 inh	SENP8 block-1	SENP7 inh	Platelet DG rel	SENP8 block-2	SENP1 inh	SENP8 confirm	SENP6 confirm	SENP7 conf	Casp3 SENP sel	SENP luc ctr
COc1ccccc1Nc1cc2cc(Br)ccc2c(=O)[nH]1	98*	97*	96*	3	-179	-76	86*	97*	94*	86*	14
COc1ccc(Cl)cc1Nc1nc(-c2sc(NC(=O)c3ccccc3)nc2C)cs1	44	44	45	9	/	/	/	/	/	/	/
CC(=O)N(/N=C1\Sc2ccccc2C1=O)c1ccc(C)cc1C	87*	83*	70*	24	-53	-10	6	65*	38	15	-1
Cc1ccc(NC(=O)COc2ccccc2[N+](=O)[O-])nc1	72*	50	70*	4	4	0	15	42	81*	79*	7
Oc1ccc(-c2csc(-c3cccnc3)n2)cc1O	-13	-3	0	4	12	4	/	/	/	/	/
Cc1ccc(NC(=O)c2ccn(C)n2)c(Br)c1	61*	42	44	21	18	3	47	42	81*	68*	61*
Clc1ccc(OCc2cc(-c3ccccc3)no2)c(Cl)c1	84*	82*	3	-4	5	1	10	18	18	49	1
Cc1c(C(=O)N2CCCCCC2)c(S(=O)(=O)NCc2ccccc2Cl)c(C)n1C	-12	-2	11	3	2	-1	/	/	/	/	/
Cc1ccc(CN2CCN(CC(=O)N/N=C/c3ccccc3F)CC2)cc1	55*	30	5	3	16	3	11	23	50	7	2
Cc1cc(C)cc(NC(=O)C/C(N)=N/O)c1	-3	-7	-6	0	15	0	/	/	/	/	/
Cc1cn2nc(N)c3ccccc3c2n1	-3	-2	-4	/	i	-1	/	/	/	/	/
COc1ccc(C(=O)COC(=O)c2ccc(Cl)nc2)cc1OC	-2	-11	-2	/	5	2	/	/	/	/	/
Fc1ccccc1/C=C/c1ccc2ccccc2n1	11	96*	100*	42	-89	-1	100*	101*	104*	99*	99*
CCN1CCN(C(=S)NCC2CCCO2)CC1 (stereo not given)	4	-4	1	16	14	2	/	/	/	/	/
Cc1cc2nc(N)sc2cc1C	47	65*	70*	24	19	1	75*	74*	92*	84*	73*
COc1ccc(/C=C/C(=O)NC(=S)N2CCOCC2)cc1	70*	46	70*	8	-2	1	62*	56*	83*	80*	67*
Cc1nc2sc3c(c2c(=O)o1)CCCC3	-4	-2	-7	6	6	1	/	/	/	/	/
FC(F)(F)c1cccc(-c2nc(-c3ccncc3)no2)c1	/	/	/	8	18	0	/	/	/	/	/
COc1cc(/C=C2/CCc3ccccc3C2=O)cc(OC)c1OC	-8	-1	6	20	5	5	/	/	/	/	/
COc1ccc(C(=O)Nc2nc3ccccc3s2)cc1OC	21	6	15	-1	-102	-2	/	/	/	/	/
COc1ccc(C(=O)Nc2nc3ccccc3s2)cc1	96*	89*	93*	6	-28	4	-9	94*	101*	88*	85*
